Measurements as given in article PMC7704867 (Biochimica et biophysica acta. Biomembranes, 2020).
Ends that are not written are not given here. Peptide text beside a SMILES is read from it. * marks the point of attachment. DOTA = O=C(O)CN1CCN(CC(=O)O)CCN(CC(=O)*)CCN(CC(=O)O)CC1

B1: Ac-SW-T/E (peptide)
peptide: Ac-CFLHFGKEGSSGPLQ
B2: Ac-SW-S/E (peptide)
peptide: Ac-CFLHFGKTGESGPLQ
B3: Ac-SW-F/A (peptide)
peptide: Ac-CFLHAGKTGSSGPLQ
B4: Ac-LW, CEACAM1 long form 15 amino acid peptide (peptide)
peptide: Ac-CFLHFGKTGRASDQR
B5: Ac-SW-TS/EE (peptide)
peptide: Ac-CFLHFGKEGESGPLQ
B6: Ac-SW, CEACAM1 short form 15 amino acid peptide (peptide)
peptide: Ac-CFLHFGKTGSSGPLQ
B7: Y-DOTA-SW (peptide)
peptide: {DOTA}-GFLHFGKTGSSGPLQ
modifications: also: N-terminal DOTA chelated with Y3+

Assays:
[1] = system: AnxA2; type: binding, human; settings: 60 μM peptide, up to molar ratio 1:1, 1H-15N HSQC, 25°C, pH 5.5
Method in brief: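 Recombinant human AnxA2 (C-terminal thrombin site and His tag, expressed in E. coli C41(DE3)) titrated up to 1:1 molar ratio into uniformly 15N-labelled 12-residue CEACAM1-SF peptide (Trx-SMT3 fusion grown in M9/15NH4Cl, Ulp1-cleaved, HPLC-purified) at 60 μM. Buffer: 50 mM NaAc-d3, 2 mM DTT, 5% D2O. 1H-15N HSQC at 700 MHz with cryoprobe; chemical shift perturbations monitored.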

[2] = target: 15N-S100A10-AnxA2Nter fusion protein (Homo sapiens, UniProt P60903); type: binding
[3] = target: Ac-^15N-F454G458G461-SW; assay: NMR titration
[4] = target: S100A10-AnxA2Nter fusion protein [S100A10(1–92)-ENLYFQGD linker-AnxA2 peptide (1–13)]; assay: NMR titration

Molecule | Kd [2] | Kd [4] | also measured
453-HFGKTGSSGPLQ-464 [^15N-SW-12] |  |  | chemical shift perturbation of peptide on titration with AnxA2 [1]: no chemical shift perturbation
CC(=O)N[C@@H](CS)C(=O)N[C@@H](Cc1ccccc1)C(=O)N[C@@H](CC(C)C)C(=O)N[C@@H](Cc1c[nH]cn1)C(=O)N[C@@H](C)C(=O)NCC(=O)N[C@@H](CCCCN)C(=O)N[C@H](C(=O)NCC(=O)N[C@@H](CO)C(=O)N[C@@H](CO)C(=O)NCC(=O)N1CCC[C@H]1C(=O)N[C@@H](CC(C)C)C(=O)N[C@@H](CCC(N)=O)C(=O)O)[C@@H](C)O [Ac-SW-F/A] (Ac-CFLHAGKTGSSGPLQ-OH) | 2.1 ± 0.81 mM |  | 
S100A10-AnxA2Nter fusion protein [S100A10(1–92)-ENLYFQGD linker-AnxA2 peptide (1–13)] |  |  | Kd [3]: 460 µM
CC(=O)N[C@@H](CS)C(=O)N[C@@H](Cc1ccccc1)C(=O)N[C@@H](CC(C)C)C(=O)N[C@@H](Cc1c[nH]cn1)C(=O)N[C@@H](Cc1ccccc1)C(=O)NCC(=O)N[C@@H](CCCCN)C(=O)N[C@@H](CCC(=O)O)C(=O)NCC(=O)N[C@@H](CO)C(=O)N[C@@H](CO)C(=O)NCC(=O)N1CCC[C@H]1C(=O)N[C@@H](CC(C)C)C(=O)N[C@@H](CCC(N)=O)C(=O)O [Ac-SW-T/E] (Ac-CFLHFGKEGSSGPLQ-OH) | 2.33 ± 0.39 mM |  | 
CC(=O)N[C@@H](CS)C(=O)N[C@@H](Cc1ccccc1)C(=O)N[C@@H](CC(C)C)C(=O)N[C@@H](Cc1c[nH]cn1)C(=O)N[C@@H](Cc1ccccc1)C(=O)NCC(=O)N[C@@H](CCCCN)C(=O)N[C@@H](CCC(=O)O)C(=O)NCC(=O)N[C@@H](CCC(=O)O)C(=O)N[C@@H](CO)C(=O)NCC(=O)N1CCC[C@H]1C(=O)N[C@@H](CC(C)C)C(=O)N[C@@H](CCC(N)=O)C(=O)O [Ac-SW-TS/EE] (Ac-CFLHFGKEGESGPLQ-OH) | 3.53 ± 1.2 mM |  | 
CC(=O)N[C@@H](CS)C(=O)N[C@@H](Cc1ccccc1)C(=O)N[C@@H](CC(C)C)C(=O)N[C@@H](Cc1c[nH]cn1)C(=O)N[C@@H](Cc1ccccc1)C(=O)NCC(=O)N[C@@H](CCCCN)C(=O)N[C@H](C(=O)NCC(=O)N[C@@H](CO)C(=O)N[C@@H](CO)C(=O)NCC(=O)N1CCC[C@H]1C(=O)N[C@@H](CC(C)C)C(=O)N[C@@H](CCC(N)=O)C(=O)O)[C@@H](C)O [Ac-SW] (Ac-CFLHFGKTGSSGPLQ-OH) | 0.88 ± 0.1 mM |  | 
CC(=O)N[C@@H](CS)C(=O)N[C@@H](Cc1ccccc1)C(=O)N[C@@H](CC(C)C)C(=O)N[C@@H](Cc1c[nH]cn1)C(=O)N[C@@H](Cc1ccccc1)C(=O)NCC(=O)N[C@@H](CCCCN)C(=O)N[C@H](C(=O)NCC(=O)N[C@@H](CCC(=O)O)C(=O)N[C@@H](CO)C(=O)NCC(=O)N1CCC[C@H]1C(=O)N[C@@H](CC(C)C)C(=O)N[C@@H](CCC(N)=O)C(=O)O)[C@@H](C)O [Ac-SW-S/E] (Ac-CFLHFGKTGESGPLQ-OH) | 1.58 ± 0.2 mM |  | 
B1 |  | 2.33 mM | 
B2 |  | 1.58 mM | 
B3 |  | 2.1 mM | 
B4 |  | 1.22 mM | 
B5 |  | 3.53 mM | 
B6 |  | 0.88 mM | stoichiometry N ([4]; scale: peptides per S100A10-AnxA2Nter fusion dimer): 2
B7 |  | 1.07 mM | 
